Data on 1 molecule can be found in ChEMBL document CHEMBL3351588, “Design, synthesis and biological evaluation of N-alkyl or aryl substituted isoindigo derivatives as potential dual cyclin-dependent kinase 2 (CDK2)/glycogen synthase kinase 3β (GSK-3β) phosphorylation inhibitors” (Eur J Med Chem, 2014).

One test has as its system A549. The test can be described thus: Cytotoxicity against human A549 cells after 48 hrs by SRB assay. The note with it: A549, 48 h. The class given is functional, cell-based. In a few lines: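 Cells seeded at 5 × 10³ per well and allowed to attach for 12 h, then exposed to a range of drug concentrations in their own medium for 48 h. Fixed with ice-cold TCA for 1 h at 4 °C, washed, then stained with 0.4% SRB for 30 min at room temperature. IC50 is the mean of three independent experiments.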

Test [1] concerns K562. The test can be described thus: Induction of necrosis in human K562 cells after 24 hrs by Annexin V-FITC/propidium iodide staining based flow cytometry. The class given is functional, cell-based. Summed up: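 Cells exposed to 0, 5.0, 10.0, 15.0, 20.0 or 30.0 μM for 24 h, or 0.5% DMSO. Stained with FITC–Annexin V and PI counterstain, then read by flow cytometry. Annexin V+/PI− scored as early apoptotic; Annexin V+/PI+ scored as late apoptotic/necrotic.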
(A flow cytometer gives signals particle by particle.)

Test [2] deals with K562. The test is described as follows: Induction of apoptosis in human K562 cells assessed as viable cells level at 20 uM after 48 hrs by Annexin V-FITC/propidium iodide staining based flow cytometry (reference value: 99.21%). The format is functional. Summed up: (§1)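 K562 cells exposed for 24 h or 48 h to 0, 5.0, 10.0, 15.0, 20.0 or 30.0 µM; vehicle DMSO 0.5% v/v. Cells stained with FITC-Annexin V, then counterstained with PI, and analysed by FACScan flow cytometry. Quadrants: Annexin V−/PI− viable; Annexin V+/PI− early apoptotic; Annexin V+/PI+ late apoptotic/necrotic.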

Test [3] has as its system K562. The test is described as follows: Induction of apoptosis in human K562 cells assessed as viable cells level at 20 uM after 24 hrs by Annexin V-FITC/propidium iodide staining based flow cytometry (reference value: 97.64%). The format is functional. Summed up:
as §1

Test [4] concerns K562. The test can be described thus: Reduction in beta-catenin protein expression in human K562 cells at 5 to 30 uM after 24 hrs by Western blotting method. The format is functional, cell-based. (In western blotting, separated proteins are transferred to a membrane and probed.)
The subject of test [5] is K562. The test can be described thus: Induction of cell cycle arrest in human K562 cells assessed as accumulation at G0/G1 phase at 10 uM after 24 hrs by propidium iodide staining based flow cytometry (reference value: 36.14%). The class given is functional.
Test [6] deals with K562. The test can be described thus: Induction of apoptosis in human K562 cells assessed as late apoptotic cells level at 20 uM after 24 hrs by Annexin V-FITC/propidium iodide staining based flow cytometry (reference value: 0.79%). The format is functional. Summed up:
as §1

For test [7], the system named is K562. The test can be described thus: Induction of apoptosis in human K562 cells assessed as early apoptotic cells level at 20 uM after 24 hrs by Annexin V-FITC/propidium iodide staining based flow cytometry (reference value: […]). The format is functional.
Test [8] has as its system K562. The test can be described thus: Induction of apoptosis in human K562 cells assessed as necrotic cells level at 5 uM after 48 hrs by Annexin V-FITC/propidium iodide staining based flow cytometry (reference value: 0.01%). The class given is functional. Summed up:
as §1

The test system of test [9] is K562. The test is described as follows: Induction of apoptosis in human K562 cells assessed as late apoptotic cells level at 5 uM after 48 hrs by Annexin V-FITC/propidium iodide staining based flow cytometry (reference value: 0.54%). The class given is functional. Summed up: as §1
Test [10] has as its system K562. The test is described as follows: Induction of apoptosis in human K562 cells after 48 hrs by Annexin V-FITC/propidium iodide staining based flow cytometry. The format is functional, cell-based. In a few lines:
as §1

The subject of test [11] is K562. The test can be described thus: Reduction in cyclin A protein expression in human K562 cells at 5 to 30 uM after 24 hrs by Western blotting method. The class given is functional, cell-based.
The subject of test [12] is K562. The test can be described thus: Induction of apoptosis in human K562 cells assessed as early apoptotic cells level at 20 uM after 48 hrs by Annexin V-FITC/propidium iodide staining based flow cytometry (reference value: 0.24%). The format is functional. In a few lines: as §1
The subject of test [13] is K562. The test can be described thus: Induction of apoptosis in human K562 cells assessed as viable cells level at 30 uM after 48 hrs by Annexin V-FITC/propidium iodide staining based flow cytometry (reference value: 99.21%). The class given is functional. In a few lines:
as §1

For `COc1ccc(N2C(=O)/C(=C3/C(=O)Nc4ccccc43)c3ccccc32)cc1`, inhibition with A549 was half-maximal at 31.9 µM (IC50). Also, the Activity result in the test with K562 [1] was “Dose-dependent effect”; in the test with K562 [2] it was 82.42%; with K562 [3], 72.9%; with K562 [5], 34.81%; in the test with K562 [6], 12.65%; with K562 [7] it was 14.44%. Further, the Activity in the test on K562 [8] is 0%; in the test with K562 [9], 0.76%; with K562 [10] it was “Dose-dependent effect”; in the test on K562 [12], 5.51%; with K562 [13], 62.69%. In addition, the inhibition result in the test with K562 [4] and in the test on K562 [11] was “Dose-dependent effect” each time.
